The values that follow come from ChEMBL document CHEMBL4261490, “Exploring the links between peptoid antibacterial activity and toxicity” (Medchemcomm, 2017).

Values after ≈ are worked out from the molar mass of the structure shown. Square brackets hold non-standard residues; d marks the D form. Peptide text beside a SMILES is read from it. Gly(Nα-4-Cl-benzyl) = O=C(O)CNCc1ccc(Cl)cc1; Gly(N-(CH2)6NH2) = NCCCCCCNCC(=O)O; Gly(N-2-aminoethyl) = NCCNCC(=O)O; Nspe = C[C@H](NCC(=O)O)c1ccccc1; NhArg = N=C(N)NCCCCNCC(=O)O; NPentylGly = CCCCCNCC(=O)O; Nphe = O=C(O)CNCc1ccccc1; Nlys = NCCCCNCC(=O)O

Broadly, the MIC is the smallest concentration in the dilution series that meets the test's criterion for growth inhibition. Low readings indicate a more susceptible organism, high ones a less susceptible organism.

Series [1] can be described thus: Cytotoxicity against human HaCaT cells assessed as reduction in cell viability pretreated for 1 hr followed by DMEM addition measured after 24 hrs by alamar blue assay. In kind it is cell-based. The conditions noted are these: read-out: ED50. The gist of the method: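 HaCaT keratinocytes are grown in DMEM high glucose with 10% FBS and 1% P/S and seeded at 2x10^4 cells/well 24 h before treatment. Compound dilution series run 2–100 µM (5 mM DMSO stocks) in 50 µL for 1 h, then medium is added for 24 h at 37 °C, 5% CO2. alamarBlue is read after 1 h (Ex 540/Em 620). Triplicate, ≥2 occasions; ED50 from dose-response; amphotericin B positive control.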

Series [2] can be described thus: Cytotoxicity against human HepG2 cells assessed as reduction in cell viability pretreated for 1 hr followed by DMEM addition measured after 24 hrs by alamar blue assay. In kind it is cell-based. To be noted: read-out: ED50. Put shortly: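 HepG2 cells are kept in DMEM high glucose with 10% heat-inactivated FBS and 1% P/S at 37 °C, 5% CO2, and seeded at 2x10^4 cells/well one day ahead. They are exposed to compounds (100 to 3 µM, from 5 mM DMSO stocks) in 50 µL for 1 h. Medium is then added and cells incubated 24 h. alamarBlue is read after 2 h (Ex 560/Em 600). Triplicate on ≥2 occasions; ED50 from dose-response; DMSO negative control.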

Series [3] has as its system Pseudomonas aeruginosa. The series is described as follows: Antibacterial activity against Pseudomonas aeruginosa PAO1 ATCC 15692 incubated for 16 hrs under shaking condition. To be noted: PAO1 ATCC 15692, 16 h. In kind it is functional. Put shortly:
(§1)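 Broth microdilution (Andrews method) in Iso-sensitest broth. Overnight cultures are adjusted to A650 0.07 (0.5 McFarland) and diluted ten-fold. Compounds come from 5 mM DMSO stocks, 2-fold serially diluted, final 2–100 μM in a 1:1 inoculum:compound mix. Incubation is 37 °C for 16 h with shaking. MIC is the lowest concentration giving complete growth inhibition, read by absorbance; triplicate.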

Series [4] relates to Staphylococcus aureus. In words: Antibacterial activity against Staphylococcus aureus 3R7089 strain Oxford/ATCC 9144 incubated for 16 hrs under shaking condition. The conditions noted are these: 3R7089 strain Oxford/ATCC 9144, 16 h. It counts as functional. The gist of the method: as §1
Series [5] concerns Staphylococcus epidermidis. In words: Antibacterial activity against Staphylococcus epidermidis clinical isolate incubated for 16 hrs under shaking condition. In kind it is functional. Put shortly:
as §1

A short description of series [6]: Selectivity index, ratio of ED50 for human HaCaT cells to MIC for Escherichia coli K-12 W3110 ATCC 27325. In kind it is toxicity. The conditions noted are these: read-out: Selectivity Index.
Series [7] in a line: Selectivity index, ratio of ED50 for human HaCaT cells to MIC for Pseudomonas aeruginosa PAO1 ATCC 15692. It counts as toxicity. To be noted: read-out: Selectivity Index.
A short description of series [8]: Selectivity index, ratio of ED50 for human HaCaT cells to MIC for Staphylococcus aureus 3R7089 strain Oxford/ATCC 9144. In kind it is toxicity. To be noted: read-out: Selectivity Index.
Series [9] is described as follows: Selectivity index, ratio of ED50 for human HaCaT cells to MIC for Staphylococcus epidermidis clinical isolate. It counts as toxicity. The conditions noted are these: read-out: Selectivity Index.
The nature of series [10]: Selectivity index, ratio of ED50 for human HepG2 cells to MIC for Escherichia coli K-12 W3110 ATCC 27325. The conditions noted are these: read-out: Selectivity Index. In kind it is toxicity.
Series [11] is described as follows: Selectivity index, ratio of ED50 for human HepG2 cells to MIC for Pseudomonas aeruginosa PAO1 ATCC 15692. In kind it is toxicity. The conditions noted are these: read-out: Selectivity Index.
The nature of series [12]: Selectivity index, ratio of ED50 for human HepG2 cells to MIC for Staphylococcus aureus 3R7089 strain Oxford/ATCC 9144. It counts as toxicity. The conditions noted are these: read-out: Selectivity Index.
A short description of series [13]: Selectivity index, ratio of ED50 for human HepG2 cells to MIC for Staphylococcus epidermidis clinical isolate. It counts as toxicity. To be noted: read-out: Selectivity Index.
For series [14], the system named is Escherichia coli. The series is described as follows: Antibacterial activity against Escherichia coli K-12 W3110 ATCC 27325 incubated for 16 hrs under shaking condition. The conditions noted are these: K-12 substr. W3110 ATCC 27325, 16 h. It counts as functional. Put shortly: as §1

In the case of `C[C@@H](c1ccccc1)N(CC(N)=O)C(=O)CN(C(=O)CN(CCCCCCN)C(=O)CN(C(=O)CN(C(=O)CN(CCCCCCN)C(=O)CN(C(=O)CN(C(=O)CNCCCCCCN)[C@@H](C)c1ccccc1)[C@@H](C)c1ccccc1)[C@@H](C)c1ccccc1)[C@@H](C)c1ccccc1)[C@@H](C)c1ccccc1` (H-[Gly(N-(CH2)6NH2)][Nspe][Nspe][Gly(N-(CH2)6NH2)][Nspe][Nspe][Gly(N-(CH2)6NH2)][Nspe][Nspe]-NH2), the CC50 at 24 h in [1] and in [2] was above 100 µM each time. Also, the MIC is above 100 µM in series [3], 3 µM (≈ 4.36 µg/mL) in [4] and 2 µM (≈ 2.91 µg/mL) in series [5]. For the same molecule, the selectivity ratio is 4 in [6]; 1 in [7]; 33 in series [8]; 50 in series [9]; 4 in series [10]; 1 in series [11]. Also, the selectivity ratio came out at 33 in series [12] and 50 in [13].

With `CCCCCNCC(=O)N(CC(=O)N(CC(=O)N(CCCCNC(=N)N)CC(=O)N(CC(=O)N(CC(=O)N(CCCCC)CC(=O)N(CC(=O)N(CC(=O)N(CCCCNC(=N)N)CC(=O)N(CC(=O)N(CC(N)=O)[C@@H](C)c1ccccc1)[C@@H](C)c1ccccc1)[C@@H](C)c1ccccc1)[C@@H](C)c1ccccc1)[C@@H](C)c1ccccc1)[C@@H](C)c1ccccc1)[C@@H](C)c1ccccc1)[C@@H](C)c1ccccc1` (H-[NPentylGly][Nspe][Nspe][NhArg][Nspe][Nspe][NPentylGly][Nspe][Nspe][NhArg][Nspe][Nspe]-NH2), the MIC in [14] and in series [3] was above 100 µM throughout. The selectivity ratio in series [8] came out at 10; in [9], 5; in series [12], 8; in series [13], 4.

Take `C[C@@H](c1ccccc1)N(CC(N)=O)C(=O)CN(C(=O)CN(CCCCCCN)C(=O)CN(C(=O)CN(C(=O)CNCCCCCCN)[C@@H](C)c1ccccc1)[C@@H](C)c1ccccc1)[C@@H](C)c1ccccc1`: the CC50 at 24 h in series [1] and in series [2] was above 100 µM in each case. For the same molecule, the figures for the MIC in series [3], in series [4] and in series [5] were above 100 µM, above 100 µM and 25 µM (≈ 24.4 µg/mL), respectively. For the same molecule, the selectivity ratio in series [6] is 1; in series [7] it was 1; in series [8], 1; in series [9], 4; in [10], 1; in series [11] it was 1. Besides, the selectivity ratio amounted to 1 in [12] and 4 in [13].

In the case of `COc1ccc(CN(CC(N)=O)C(=O)CN(Cc2ccc(OC)cc2)C(=O)CN(CCCCN)C(=O)CN(Cc2ccc(OC)cc2)C(=O)CN(Cc2ccc(OC)cc2)C(=O)CN(CCCCN)C(=O)CN(Cc2ccc(OC)cc2)C(=O)CN(Cc2ccc(OC)cc2)C(=O)CN(CCCCN)C(=O)CN(Cc2ccc(OC)cc2)C(=O)CN(Cc2ccc(OC)cc2)C(=O)CNCCCCN)cc1`, the MIC in [14] and in series [3] was above 100 µM each time. Also, the CC50 at 24 h in series [2] is above 100 µM. Further, the selectivity ratio in series [6] is 0; in [7] it was 0; in [8], 14; in [9], 21; in series [10] it was 1; in series [11] it was 1. In addition, the figures for the selectivity ratio in [12] and in series [13] were 33 and 50, respectively.

For `NCCCCCCNCC(=O)N(CC(=O)N(CC(=O)N(CCCCCCN)CC(=O)N(CC(=O)N(CC(N)=O)Cc1ccccc1)Cc1ccccc1)Cc1ccccc1)Cc1ccccc1` (H-[Gly(N-(CH2)6NH2)][Nphe][Nphe][Gly(N-(CH2)6NH2)][Nphe][Nphe]-NH2), the CC50 at 24 h in series [1] and in [2] was above 100 µM in each case. Moreover, the minimal inhibitory concentration (MIC) in [3], in series [4] and in [5] was above 100 µM throughout. For the same molecule, the selectivity ratio in series [6], in [7], in series [8], in series [9], in series [10] and in [11] was 1 in each case. The selectivity ratio in [12] and in series [13] was 1 in each case.

As to `NCCCCCCNCC(=O)N(CC(=O)N(CC(=O)N(CCCCCCN)CC(=O)N(CC(=O)N(CC(=O)N(CCCCCCN)CC(=O)N(CC(=O)N(CC(=O)N(CCCCCCN)CC(=O)N(CC(=O)N(CC(N)=O)Cc1ccccc1)Cc1ccccc1)Cc1ccccc1)Cc1ccccc1)Cc1ccccc1)Cc1ccccc1)Cc1ccccc1)Cc1ccccc1` (H-[Gly(N-(CH2)6NH2)][Nphe][Nphe][Gly(N-(CH2)6NH2)][Nphe][Nphe][Gly(N-(CH2)6NH2)][Nphe][Nphe][Gly(N-(CH2)6NH2)][Nphe][Nphe]-NH2), the CC50 at 24 h in series [1] and in series [2] was above 100 µM each time. Further, the figures for the MIC in series [3], in [4] and in series [5] were above 100 µM, 2 µM (≈ 3.64 µg/mL) and 6 µM (≈ 10.9 µg/mL), respectively. Further, the selectivity ratio amounted to 8 in series [6]; 1 in series [7]; 50 in series [8]; 17 in series [9]; 8 in series [10]; 1 in series [11]. Moreover, the figures for the selectivity ratio in series [12] and in [13] were 50 and 17, respectively.

As for `NCCCCCCNCC(=O)N(CC(=O)N(CC(=O)N(CCCCCCN)CC(=O)N(CC(=O)N(CC(=O)N(CCCCCCN)CC(=O)N(CC(=O)N(CC(N)=O)Cc1ccccc1)Cc1ccccc1)Cc1ccccc1)Cc1ccccc1)Cc1ccccc1)Cc1ccccc1` (H-[Gly(N-(CH2)6NH2)][Nphe][Nphe][Gly(N-(CH2)6NH2)][Nphe][Nphe][Gly(N-(CH2)6NH2)][Nphe][Nphe]-NH2), the CC50 at 24 h in series [1] and in series [2] was above 100 µM in each case. The results for the MIC in series [3], in [4] and in series [5] were above 100 µM, 6 µM (≈ 8.21 µg/mL) and 3 µM (≈ 4.11 µg/mL), respectively. Besides, the selectivity ratio is 2 in series [6]; 1 in series [7]; 17 in [8]; 33 in series [9]; 2 in series [10]; 1 in series [11]. In addition, the selectivity ratio in series [12] came to 17; in [13], 33.

For `NCCCCNCC(=O)N(CC(=O)N(CC(=O)N(CCCCN)CC(=O)N(CC(=O)N(CC(=O)N(CCCCN)CC(=O)N(CC(=O)N(CC(=O)N(CCCCN)CC(=O)N(CC(=O)N(CC(N)=O)Cc1ccc(Cl)cc1)Cc1ccc(Cl)cc1)Cc1ccc(Cl)cc1)Cc1ccc(Cl)cc1)Cc1ccc(Cl)cc1)Cc1ccc(Cl)cc1)Cc1ccc(Cl)cc1)Cc1ccc(Cl)cc1` (H-[Nlys][Gly(Nα-4-Cl-benzyl)][Gly(Nα-4-Cl-benzyl)][Nlys][Gly(Nα-4-Cl-benzyl)][Gly(Nα-4-Cl-benzyl)][Nlys][Gly(Nα-4-Cl-benzyl)][Gly(Nα-4-Cl-benzyl)][Nlys][Gly(Nα-4-Cl-benzyl)][Gly(Nα-4-Cl-benzyl)]-NH2), the minimum inhibitory concentration (MIC) in [14] and in series [3] was above 100 µM throughout. Moreover, the selectivity ratio in series [8] worked out at 1; in series [9], 3; in series [12] it was 1; in series [13] it was 4.

Turning to `C[C@@H](c1ccccc1)N(CC(N)=O)C(=O)CN(C(=O)CN(CCN)C(=O)CN(C(=O)CN(C(=O)CN(CCN)C(=O)CN(C(=O)CN(C(=O)CN(CCN)C(=O)CN(C(=O)CN(C(=O)CNCCN)[C@@H](C)c1ccccc1)[C@@H](C)c1ccccc1)[C@@H](C)c1ccccc1)[C@@H](C)c1ccccc1)[C@@H](C)c1ccccc1)[C@@H](C)c1ccccc1)[C@@H](C)c1ccccc1` (H-[Gly(N-2-aminoethyl)][Nspe][Nspe][Gly(N-2-aminoethyl)][Nspe][Nspe][Gly(N-2-aminoethyl)][Nspe][Nspe][Gly(N-2-aminoethyl)][Nspe][Nspe]-NH2), the MIC in series [14] is above 100 µM. Besides, the selectivity ratio in [7] stood at 1; in [8], 13; in series [9], 13; in series [11], 1; in series [12] it was 21; in series [13], 21.
